Test results as given in ChEMBL document CHEMBL1157478, “Pyrrolo[2,1-c][1,4]benzodiazepine-beta-glucuronide prodrugs with a potential for selective therapy of solid tumors by PMT and ADEPT strategies” (Bioorg Med Chem Lett, 2008).
Active and inactive are the calls of the source. The calls are words filed in the database; no cut-off is given here.

Key:
HT-29 [1] = assay: Induction of cell shrinkage in human HT29 cells after 2 hrs in presence of beta-glucuronidase; format: functional, cell-based
Method in brief: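 HT-29 adenocarcinoma cells were incubated 2 h with compound plus the enzyme beta-glucuronidase. Shrinkage was scored by microscopic examination of cell morphology against untreated control cells.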

HT-29 [2] = assay: Activation factor, ratio of IC50 for human HT29 cells to IC50 for human HT29 cells in presence of beta-glucuronidase; format: functional
HT-29 [3] = assay: Cytotoxicity against human HT29 cells in presence of beta-glucuronidase by MTT assay; format: functional, cell-based
HT-29 [4] = assay: Cytotoxicity against human HT29 cells by MTT assay; format: functional, cell-based
HT-29 [5] = assay: Induction of cell shrinkage in human HT29 cells after 2 hrs; format: functional, cell-based
Method in brief: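 HT-29 adenocarcinoma cells were incubated 2 h with compound alone. Morphology (shrinkage) was examined under the microscope against untreated control cells.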

COc1cc2c(cc1OCc1ccccc1)N(C(=O)OCc1ccc(O[C@@H]3O[C@H](C(=O)O)[C@@H](O)[C@H](O)[C@H]3O)c([N+](=O)[O-])c1)C(O)[C@@H]1CCCN1C2=O (stereo partly specified)
Activity (HT-29 [1]): Active | Ratio IC50 (HT-29 [2]): 126.67 | IC50 (HT-29 [3]): 41.68 µmol | IC50 (HT-29 [4]): 5280 µmol | Activity (HT-29 [5]): inactive

COc1cc2c(cc1OCCCCCOc1cc3c(cc1OC)C(=O)N1CCC[C@H]1C(=O)N3)N=C[C@@H]1CCCN1C2=O
IC50 (HT-29 [4]): 8.12 µmol

COc1cc2c(cc1O)N=C[C@@H]1CCCN1C2=O
IC50 (HT-29 [4]): 30.19 µmol | Activity (HT-29 [5]): Active

COc1cc2c(cc1OCCCCCOc1cc3c(cc1OC)C(=O)N1CCC[C@H]1C(O)N3C(=O)OCc1ccc(O[C@@H]3O[C@H](C(=O)O)[C@@H](O)[C@H](O)[C@H]3O)c([N+](=O)[O-])c1)NC(=O)[C@@H]1CCCN1C2=O (stereo partly specified)
Ratio IC50 (HT-29 [2]): 208.85 | IC50 (HT-29 [3]): 12.88 µmol | IC50 (HT-29 [4]): 2690 µmol
